Bioassay records as filed in PubChem.
UBC13 polyUb: blocks human UBC13 polyubiquitin chain formation. AID 485273. actives 0.47% (n = 330,000). TR-FRET. inhibition, % at 20 µM; in the data active = inhibition above about 45%, passing the limit was not always enough
Target sequence (P61088 whole entry, looked up): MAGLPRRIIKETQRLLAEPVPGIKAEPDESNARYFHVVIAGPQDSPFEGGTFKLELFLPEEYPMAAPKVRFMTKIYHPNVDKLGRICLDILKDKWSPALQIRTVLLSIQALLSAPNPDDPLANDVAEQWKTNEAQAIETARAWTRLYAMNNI
ZTA DNA inh: ZTA (EBV) inhibition in EBNA-1 counter-screen; actives 0.15% (n = 320,000); inhibition, % at 11 µM; ZTA-DNA binding, fluorescence polarization; P03206; in the data active = inhibition above about 33%
PfGluPho inh: PfG6PD (Plasmodium falciparum) enzyme inhibition; PfGluPho enzyme, NADPH resazurin-diaphorase fluorescence; inhibition, % at 20 µM; actives 0.78% (n = 350,000); AID 504690;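 active = inhibition reaching at least a set limit at 20 µM in the primary screen, cut at about 59% in these data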;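 note: 0% = DMSO wells with substrate and 100% = DMSO wells lacking glucose-6-phosphate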
Apaf1 inhib: human Apaf-1 inhibition. O14727. reconstituted apoptosome caspase-3 activity, DEVD-Rh110 fluorescence. inhibition, % at 20 µM. actives 0.71% (n = 330,000). AID 489030; active = inhibition of at least 40% at 20 µM;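 note: plate controls were DMSO wells for no effect and DEVD-CHO caspase inhibitor wells for full effect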
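Material: reconstituted apoptosome with Apaf-1, cytochrome c, caspase-9, procaspase-3, dATP. Technique: Rh110 fluorescence intensity. Buffer or medium: pH 7.5 Hepes buffer with CHAPS, BSA, DTT. Times: 30 min plus 50 min, RT.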
M18AAP inhibitor: PfM18AAP enzyme inhibition. recombinant PfM18AAP, H-Glu-NHMec fluorogenic cleavage. inhibition, % at 7.35 µM. actives 1.2% (n = 290,000). AID 1822;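 active = inhibition above the campaign mean inhibition over all tested compounds plus 3 SD, cut at about 28% in these data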;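 note: 0% = plate median of test compound wells and 100% = 2 mM ZnCl2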
EBNA-1 inhibitor: blocks EBNA-1 binding to DNA; EBNA-1 DNA binding, fluorescence polarization; inhibition, % at 14.8 µM; actives 0.34% (n = 300,000); AID 1950; in the data active = inhibition above about 28%
Casp3 counter: caspase-3 inhibition (UBC13 counter-screen); shares compounds with UBC13 polyUb; inhibition, % at 20 µM; actives 4% (n = 1,400); AID 488856; Recombinant caspase-3, Caspase-Glo 3/7 luminescence, 60 min;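 active = mean inhibition across replicates above about 26%, limit read from the data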;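 note: plate controls were DMSO with caspase-3 for no effect and DMSO wells lacking enzyme for full effect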
Target sequence (P42574 whole entry, looked up): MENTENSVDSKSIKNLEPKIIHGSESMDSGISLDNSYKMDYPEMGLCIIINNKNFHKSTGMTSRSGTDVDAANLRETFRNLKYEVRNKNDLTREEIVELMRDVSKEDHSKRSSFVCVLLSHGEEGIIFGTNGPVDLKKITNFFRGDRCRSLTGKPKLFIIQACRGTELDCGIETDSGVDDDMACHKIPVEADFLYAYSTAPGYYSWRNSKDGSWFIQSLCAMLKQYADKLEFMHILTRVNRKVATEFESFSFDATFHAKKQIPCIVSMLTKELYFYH
UBC13 confirm: confirmation of human UBC13 polyubiquitin inhibitors; AID 488859; UBC13 polyubiquitination, TR-FRET, biochemical; shares compounds with UBC13 polyUb; inhibition, % at 10 µM; actives 68% (n = 1,400); in the data active = inhibition above about 45%
* hit, by the source's call. In the library only some 2.9% were active in any assay of this set; here they are far more common.

What do the screens show for `Cc1[nH]c(=S)c(C#N)c(-c2ccccc2)c1C(=O)Nc1ccccc1`?
UBC13 polyUb: 50.8*; ZTA DNA inh: -6.7; PfGluPho inh: 27.3; Apaf1 inhib: 11.7; M18AAP inhibitor: 28.4*; EBNA-1 inhibitor: -6.3; Casp3 counter: 3.4; UBC13 confirm: inconclusive

What do the screens show for `O=C(NN=C1c2ccccc2-c2ccccc21)c1cccc(Br)c1`?
UBC13 polyUb: -26.3; ZTA DNA inh: -2.8; PfGluPho inh: 13.1; Apaf1 inhib: 3.6; M18AAP inhibitor: -8.4; EBNA-1 inhibitor: 1.7

What do the screens show for `O=C(Nc1ccc(C(=O)c2ccccc2)cc1)c1ccccc1`?
UBC13 polyUb: 8.5; ZTA DNA inh: -0.4; PfGluPho inh: 23.8; Apaf1 inhib: 14.2; M18AAP inhibitor: -4.2; EBNA-1 inhibitor: 3.1

How did CC(=O)Nc1ccc(S(=O)(=O)N2CCN(CC(O)COc3ccc4ccccc4c3)CC2)cc1 (stereo unspecified) do in these assays?
UBC13 polyUb: 47.0*; ZTA DNA inh: -17.1; PfGluPho inh: 4.8; Apaf1 inhib: -10.6; M18AAP inhibitor: 7.8; EBNA-1 inhibitor: 2.1; Casp3 counter: 0.3; UBC13 confirm: 49.0*

How did O=C(O)[C@H]1CCCC[C@H]1C(=O)NCCc1ccccc1 do in these assays?
UBC13 polyUb: 67.1*; ZTA DNA inh: 16.3; PfGluPho inh: -4.9; Apaf1 inhib: -17.8; M18AAP inhibitor: 6.5; EBNA-1 inhibitor: 0.1; Casp3 counter: -0.3; UBC13 confirm: 8.6

Results for CCOc1ccc(CN(C)C(=O)c2ccc3ccccc3n2)cc1 ?
UBC13 polyUb: 6.1; ZTA DNA inh: -4.3; PfGluPho inh: 4.5; Apaf1 inhib: 11.1; M18AAP inhibitor: 2.2; EBNA-1 inhibitor: 10.5

What do the screens show for `Cc1ccc(-c2cc(C(=O)N3CCN(c4ccc(F)cc4)CC3)c3ccccc3n2)o1`?
UBC13 polyUb: 8.0; ZTA DNA inh: 9.2; PfGluPho inh: 15.8; Apaf1 inhib: 25.4; M18AAP inhibitor: -37.3; EBNA-1 inhibitor: 0.0

Results for CC1(C(=O)N/N=C/c2ccc3c(c2)OCO3)CC1(Br)Br (stereo unspecified) ?
UBC13 polyUb: -6.8; ZTA DNA inh: 1.3; PfGluPho inh: 8.0; Apaf1 inhib: 1.4; M18AAP inhibitor: -2.7; EBNA-1 inhibitor: 0.6

What do the screens show for `O=C(Cn1cc(C(=O)c2cccs2)c2ccccc21)NC1CCCCC1`?
UBC13 polyUb: 61.2*; ZTA DNA inh: 1.8; PfGluPho inh: 8.3; Apaf1 inhib: 9.6; M18AAP inhibitor: 2.2; EBNA-1 inhibitor: 7.0; Casp3 counter: -6.7; UBC13 confirm: 35.8

What do the screens show for `NC(=O)N/N=C\c1cc(Br)ccc1O`?
UBC13 polyUb: 2.2; ZTA DNA inh: -17.5; PfGluPho inh: -23.9; Apaf1 inhib: -7.2; M18AAP inhibitor: 0.1; EBNA-1 inhibitor: 6.3

Results for CCc1ccc(OCC(=O)NNC(=S)NC(=O)C2CCCCC2)c(Br)c1 ?
UBC13 polyUb: -20.0; ZTA DNA inh: -5.4; PfGluPho inh: 14.0; Apaf1 inhib: 20.6; M18AAP inhibitor: -6.8; EBNA-1 inhibitor: -4.4

What do the screens show for `O=[N+]([O-])c1ccc(Cl)cc1NCc1cccnc1`?
UBC13 polyUb: -20.7; ZTA DNA inh: -3.8; PfGluPho inh: -6.7; Apaf1 inhib: 3.9; EBNA-1 inhibitor: 1.4

Results for COC(=O)c1cccc(Nc2cc(C)nc(-c3ccccc3O)n2)c1 ?
UBC13 polyUb: inconclusive; ZTA DNA inh: 19.2; PfGluPho inh: 15.1; Apaf1 inhib: -5.1; M18AAP inhibitor: -3.8; EBNA-1 inhibitor: 5.2

What do the screens show for `Fc1cccc(-n2cc(-c3ccccc3)c3c(=S)nc[nH]c32)c1`?
UBC13 polyUb: 55.5*; ZTA DNA inh: 5.4; PfGluPho inh: -12.5; Apaf1 inhib: 10.4; M18AAP inhibitor: 5.8; EBNA-1 inhibitor: 1.9; Casp3 counter: -0.5; UBC13 confirm: inconclusive

How did Cc1cc(N2CCN(C)CC2)nc2ccc(NC(=S)N3CCCCCC3)cc12 do in these assays?
UBC13 polyUb: 14.5; ZTA DNA inh: -10.8; PfGluPho inh: 9.7; Apaf1 inhib: -0.9; M18AAP inhibitor: 0.1; EBNA-1 inhibitor: 3.5

Results for COc1cc(NC(=S)NCCN2CCOCC2)cc(OC)c1OC ?
UBC13 polyUb: 60.7*; ZTA DNA inh: 10.7; PfGluPho inh: 4.1; Apaf1 inhib: 4.0; M18AAP inhibitor: -11.5; EBNA-1 inhibitor: -6.0; Casp3 counter: 4.2; UBC13 confirm: -4.6

How did CCCC(=O)N(CCN1CCOCC1)c1nc2c(C)cccc2s1 do in these assays?
UBC13 polyUb: 68.6*; ZTA DNA inh: -9.7; PfGluPho inh: 8.2; Apaf1 inhib: 13.7; M18AAP inhibitor: -1.5; EBNA-1 inhibitor: -2.5; Casp3 counter: -5.0; UBC13 confirm: 73.1*

Results for COc1ccc(C[C@H]2CN3C(=NC[C@@H]3Cc3ccccc3)N2CCNC(=O)CCC2CCCCC2)cc1 ?
UBC13 polyUb: 77.9*; ZTA DNA inh: 0.3; PfGluPho inh: 1.4; Apaf1 inhib: 51.7*; M18AAP inhibitor: 1.1; EBNA-1 inhibitor: -3.5; Casp3 counter: -2.0; UBC13 confirm: 69.1*

What do the screens show for `CC1CCN(CCCNC(=O)c2ccc3c(=O)n(Cc4ccc(Cl)cc4)c(=S)[nH]c3c2)CC1`?
UBC13 polyUb: 52.9*; ZTA DNA inh: -2.3; PfGluPho inh: 3.7; Apaf1 inhib: 16.7; M18AAP inhibitor: -12.2; EBNA-1 inhibitor: 1.5; Casp3 counter: 1.6; UBC13 confirm: 73.1*

What do the screens show for `Cn1c(SCC(=O)NCc2ccc(F)cc2)ncc(C(=O)Nc2ccccc2)c1=O`?
UBC13 polyUb: 59.7*; ZTA DNA inh: -11.6; PfGluPho inh: -15.7; Apaf1 inhib: 4.2; EBNA-1 inhibitor: 3.9; Casp3 counter: 87.2*; UBC13 confirm: 53.4*
